The source of these data is the RNAGym collection of RNA variant scans (doi:10.1126/science.aae0568).

B1: tRNA (parent)
chain: GUUCCGUUGGCGUAAUGGUAACGCGUCUCCCUCCUAAGGAGAAGACUGCGGGUUCGAGUCCCGUACGGAACG

Fewer inactive variants are shown than the library holds. Bounds are passed on as bounds.

Variants of B1 are the subject of this data set. Description: yeast fitness relative to wild type (ratio to wild type); higher = fitter; tRNA-Arg(CCU), competitive growth, 37 C, YPD. The gist of the method: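 The tRNA-Arg(CCU) gene variants were made by chemical synthesis with a 3% per-site mutation rate at 69 sites and inserted at the native genomic locus of Saccharomyces cerevisiae. After pooling, the strains were competed in YPD at 37°C for 24 hours in six parallel replicates. Gene amplicons from the start population and each end population were read by 100-nucleotide paired-end sequencing, and Darwinian fitness relative to wild type was taken from genotype frequency changes. Genotypes needed ≥ 100 starting reads, and estimates < 0.5 were set to 0.5.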
On to C11G G39C U47C C60A C61G, for which the yeast fitness is at most 0.5.

As for C11U C66A, the yeast fitness is 0.65.

Consider A40C A45C A65G G68U, for which the yeast fitness was at most 0.5.

For the variant G6C C31U G39A C46G, the yeast fitness was at most 0.5.

As for G6A C33A U35A G68C, the yeast fitness is at most 0.5.

U19G A21G: the yeast fitness was 1.05.

In the case of U2A C4G C55A C61G, the yeast fitness was at most 0.5.

In the case of C29G C60U, the yeast fitness was determined as 0.576.

With U28A G48C A69U A70U, the yeast fitness was at most 0.5.

Regarding U32C G52A G58C, the yeast fitness was at most 0.5.

Turning to G17C G51C C66U, the yeast fitness is at most 0.5.

Regarding G10A G38C G50A A69G, the yeast fitness is at most 0.5.

G6A C27U C29A G58C C66U: the yeast fitness was at most 0.5.

Turning to U32C A43C G52A C55U C60A, the yeast fitness is at most 0.5.

For the variant G10C A14C C60A, the yeast fitness is at most 0.5.

As for A20U C24G C31G G52A C55G C61U, the yeast fitness was at most 0.5.

Regarding G23A C30U G39A C60G, the yeast fitness is at most 0.5.

Consider U7C C24G A65C, for which the yeast fitness is at most 0.5.

As to U8C G12A G18A A45C, the yeast fitness was at most 0.5.

On to G23A U59C, for which the yeast fitness turned out to be 0.799.

For the variant C30G C31A A36G G63C, the yeast fitness was at most 0.5.

Regarding U13C A43U G56A, the yeast fitness stood at 0.797.

In the case of G17C U53A G56A A57C A65C, the yeast fitness is at most 0.5.

Take G10A C24G A43G: the yeast fitness was at most 0.5.

For the variant G12C U59G, the yeast fitness is 0.79.

As for A20G C33U, the yeast fitness came to 0.798.

With G38A A43G A70C, the yeast fitness amounted to 0.584.

Turning to U7A G10C C31G G67U, the yeast fitness is at most 0.5.

Regarding C33U A43U, the yeast fitness amounted to 0.898.

C11G U19A A21G C27U G39C: the yeast fitness is at most 0.5.

Consider C22G C31U C62U A65U, for which the yeast fitness is at most 0.5.

Take C24U G38C A40G: the yeast fitness was at most 0.5.

Turning to G12A A14G A15G C27U G38A G68C, the yeast fitness is at most 0.5.

Turning to U3A A70G, the yeast fitness was 1.

Take G48C A65C C66G: the yeast fitness turned out to be 0.557.

Consider C24G A37G A43U C62G, for which the yeast fitness came out at 0.77.

Regarding U2G C24G, the yeast fitness was determined as 0.769.

In the case of U28C C31U, the yeast fitness was 0.981.

Regarding C5U C33U U54C G58A, the yeast fitness was found to be 0.703.

With U8A G9A G67A, the yeast fitness amounted to 0.553.

For G10A G39A A65C C66G, the yeast fitness was found to be 0.556.

C5U U19C: the yeast fitness was 0.963.

On to G10C A36U U53A C60A, for which the yeast fitness turned out to be 0.548.

As to G41C A57U, the yeast fitness worked out at 0.661.

Consider U3A U26C U53C, for which the yeast fitness is at most 0.5.

For C31G C34G A57C, the yeast fitness amounted to 0.685.

For C5U C22G C29G U32C, the yeast fitness is at most 0.5.

As to C29G U32C C61G C66G, the yeast fitness is at most 0.5.

As to A40U G63A, the yeast fitness amounted to 0.721.

In the case of U16A A21G C34A C49G C62U, the yeast fitness was at most 0.5.

On to A14U A42C G52A G56C, for which the yeast fitness was at most 0.5.

On to G10C A37U G52A, for which the yeast fitness is at most 0.5.

With A42U G58C, the yeast fitness is 0.924.

On to A15G G50A, for which the yeast fitness was found to be 0.929.

On to C27U U54G C55U, for which the yeast fitness is at most 0.5.

In the case of C46G C60A, the yeast fitness amounted to 0.576.

In the case of U28A C29G A36C, the yeast fitness was found to be 0.516.

For U26G G48A C61U, the yeast fitness was determined as 0.94.

G17A A37G: the yeast fitness came out at 0.606.

In the case of C5U U19C U28A C66U G68A, the yeast fitness is at most 0.5.

As to C5A A15G G18C C29A U54A, the yeast fitness is at most 0.5.

For U8C C24G C29A A43U G68C, the yeast fitness was at most 0.5.

For U2G, the yeast fitness worked out at 0.994.

For U28G A57U U59C, the yeast fitness is at most 0.5.

With C5U C11A C24G C27G A36U G38C A70C, the yeast fitness is at most 0.5.

Turning to C33G A40G C66G, the yeast fitness turned out to be 0.698.

On to G12C U16C A42C C49U, for which the yeast fitness was 0.594.

As for C30G C33G G48C C60A, the yeast fitness is 0.586.

C11U C34G: the yeast fitness is 0.591.

Turning to C4A U16C U35G A45U G51A, the yeast fitness is at most 0.5.

Take C4U G9A G39A G44C: the yeast fitness was at most 0.5.

Take G44A A65C: the yeast fitness turned out to be 1.05.

Take G44A A65U: the yeast fitness came out at 0.816.

As for G25A C27U, the yeast fitness turned out to be 0.901.

Regarding A21C A57G, the yeast fitness was 0.708.

For the variant G9A U35C A42U, the yeast fitness was at most 0.5.

For the variant A14G C30A C34A A43C A65C A70C, the yeast fitness is at most 0.5.

A42U G50A C60G: the yeast fitness is 0.614.

Take A36G A43C: the yeast fitness was 0.819.

Turning to G17C G51A A65C, the yeast fitness was at most 0.5.

Consider C46U C61G C66U A69U, for which the yeast fitness was at most 0.5.

In the case of U8A A14C C24U U26A U28G U54G, the yeast fitness is at most 0.5.

Turning to C30G C61U A70G, the yeast fitness was 0.603.

With C4A G9C A14G C30A G39A, the yeast fitness was at most 0.5.

Turning to U2G U26G G44C G58A A65G, the yeast fitness is at most 0.5.

Take A21U C46U C49U U54A: the yeast fitness was at most 0.5.

Turning to C55U G63A, the yeast fitness was 0.643.

Turning to A14U C24G G41A G44A U53A G63A C66U, the yeast fitness was at most 0.5.

Take G6C: the yeast fitness worked out at 1.

With C11U U13C A15G C46A, the yeast fitness was 0.631.

Turning to C55U C66U, the yeast fitness is 0.667.

In the case of G9A G67U, the yeast fitness is 0.863.

On to A42G C49G, for which the yeast fitness was determined as 0.767.

Regarding U7G A40C C55G, the yeast fitness amounted to 0.591.

As to C11G A42G U54C A57C, the yeast fitness is at most 0.5.

Consider G12A U16A, for which the yeast fitness was 0.974.

As for G39A C61U C62A, the yeast fitness was determined as 0.558.

For the variant C5U C30G A69C A70G, the yeast fitness was at most 0.5.

A15G A20G A21C C31U: the yeast fitness was at most 0.5.

With C5U G10A C66U, the yeast fitness came out at 0.574.

In the case of A14C G18C G56A, the yeast fitness was at most 0.5.

For C24U C30U C60A, the yeast fitness came out at 0.532.

Consider U26G A40G, for which the yeast fitness amounted to 0.778.

With U2G C46A C66U, the yeast fitness came to 0.584.

As to U3C G12A U13C A37C A45U G48C, the yeast fitness was at most 0.5.

Consider U35A G41A C55U, for which the yeast fitness turned out to be 0.539.

U7G C62G: the yeast fitness was determined as 0.603.

G6A C34A U47G C49G C60G: the yeast fitness was at most 0.5.

For the variant A37G A65G, the yeast fitness came out at 0.695.

For the variant A37C U47C G51A G67A, the yeast fitness is at most 0.5.

In the case of C5G G25A G48A C61G, the yeast fitness is at most 0.5.

As to C5U G38C G41C C60G, the yeast fitness is at most 0.5.

For the variant G17A G56C G58C G63A, the yeast fitness was at most 0.5.

Regarding C4A C24G G44C C62G, the yeast fitness is at most 0.5.

On to C34U A37U C66U, for which the yeast fitness was at most 0.5.

For A15U A36G C55G, the yeast fitness is 0.565.

Consider U7C C24U U54A, for which the yeast fitness was at most 0.5.

In the case of G10C G18C A42G G68A, the yeast fitness is at most 0.5.

As for C31G U35C C66U, the yeast fitness stood at 0.558.

Turning to C31U G68C, the yeast fitness was 0.68.

Regarding C29U U53C C55G C62A, the yeast fitness is at most 0.5.

Consider A20U C27U, for which the yeast fitness amounted to 1.05.

In the case of C61A A69G, the yeast fitness was 0.584.

Regarding U7A A42G G68C, the yeast fitness was at most 0.5.

As for C11G C30G C31G U32A C55G G67A, the yeast fitness was determined as 0.696.

As to C31A A40U U53G G56C C62G A70C, the yeast fitness is at most 0.5.

As for C33G A45U G51C, the yeast fitness was at most 0.5.

As for A20U C22G C60A, the yeast fitness was at most 0.5.

With U7A U32A C61G, the yeast fitness is at most 0.5.

Take G12A U13C C49G U59A: the yeast fitness was at most 0.5.

For the variant C27G C60A, the yeast fitness was at most 0.5.

In the case of U13G C29U G48A G56A, the yeast fitness stood at 0.55.

In the case of C5A U64A, the yeast fitness was found to be 0.766.

C4U U7A C46G A65C: the yeast fitness was found to be 0.535.

In the case of U7A C11A A21C C29U C49U, the yeast fitness was 0.544.

Take G17C C30G C60G G63A A65U C66U: the yeast fitness was determined as 0.549.

Take G41A A43G C60U: the yeast fitness came to 0.507.

A37C C49G A70C: the yeast fitness is at most 0.5.

For the variant C24G A37G G58A G67A, the yeast fitness is at most 0.5.

As to A14C G18A G48A C60G, the yeast fitness came out at 0.558.

For the variant G23C C31G G50A, the yeast fitness was at most 0.5.

Regarding U3C C11A C33U C49A, the yeast fitness was at most 0.5.

As for C5U C34A C55U, the yeast fitness is 0.529.

Regarding U16G C22U C62U, the yeast fitness was 0.645.

In the case of U26G A37C, the yeast fitness stood at 0.652.

Regarding G25C C29G C30U C49G, the yeast fitness was 0.61.

For U3A C30U G56A, the yeast fitness is at most 0.5.

As to C5U C29A U32C C60A, the yeast fitness stood at 0.596.

With G52C C55U A65U, the yeast fitness is at most 0.5.

With U26A G52U C55A, the yeast fitness was 0.616.

Turning to C31G C62A, the yeast fitness was found to be 0.607.

Regarding U2G C34U A69U, the yeast fitness was 0.543.

With A21G G50C, the yeast fitness is 0.76.

Consider C4G A57U A70U, for which the yeast fitness was 0.869.

With G18A C62A, the yeast fitness was 0.513.

With U8G C24G G41A, the yeast fitness is 0.553.

Consider U2C U28A A43C A57C C62A, for which the yeast fitness was 0.572.

Consider A14G C22A C29U G56C G58C C66U, for which the yeast fitness is at most 0.5.

For the variant A15C A40C U54C, the yeast fitness was at most 0.5.

On to U28A U35C A37C U64A G67A, for which the yeast fitness was at most 0.5.

On to U7A C46A C66A, for which the yeast fitness was at most 0.5.

Take C11U A21U G50C: the yeast fitness turned out to be 0.788.

For the variant C11G A14U A36U G38C C55U G56C, the yeast fitness was at most 0.5.

With G18A C30U C55A, the yeast fitness was found to be 0.592.

In the case of C29U C55U A65G, the yeast fitness was at most 0.5.

As to G10A U32A C49U, the yeast fitness turned out to be 0.577.

For the variant G9A A45C, the yeast fitness is 0.971.
